Results as given in paper PMC5088049 (Pharmacogenetics and genomics, 2016).
Residue numbers refer to the chain shown, from its start.

Experiments:
Type in all cases: in vitro ADME
[1] = Kinetics of EXE reduction to 17β-DHE, pooled human liver cytosol
AKR1C1 = AKR1C1 (Homo sapiens, UniProt Q04828); assay: Kinetics of EXE reduction to 17β-DHE, recombinant AKR1C1; details: wildtype AKR1C1
AKR1C2 [2] = molecular target: T1, AKR1C2 (Homo sapiens, UniProt P52895); assay: Kinetics of EXE reduction to 17β-DHE, recombinant AKR1C2; details: wildtype AKR1C2
AKR1C2 Phe46Tyr = molecular target: T2, AKR1C2 Phe46Tyr (Homo sapiens, UniProt P52895, F46Y); assay: Kinetics of EXE reduction to 17β-DHE, recombinant AKR1C2 Phe46Tyr; details: VMAX/KM
T2 sequence (P52895 1-323 F46Y): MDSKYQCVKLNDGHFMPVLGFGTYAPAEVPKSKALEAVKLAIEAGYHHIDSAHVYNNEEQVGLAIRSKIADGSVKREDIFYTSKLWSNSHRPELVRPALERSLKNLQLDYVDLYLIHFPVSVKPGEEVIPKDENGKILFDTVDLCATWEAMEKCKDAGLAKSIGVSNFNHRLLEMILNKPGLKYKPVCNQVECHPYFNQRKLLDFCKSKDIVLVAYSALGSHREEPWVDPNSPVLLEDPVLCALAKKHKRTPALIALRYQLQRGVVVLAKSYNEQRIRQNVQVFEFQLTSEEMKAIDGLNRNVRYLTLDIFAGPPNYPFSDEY

AKR1C3 = AKR1C3 (Homo sapiens, UniProt P42330); assay: Kinetics of EXE reduction to 17β-DHE, recombinant AKR1C3
AKR1C3 His5Gln = AKR1C3 His5Gln (Homo sapiens, UniProt P42330, H5Q); assay: Kinetics of EXE reduction to 17β-DHE, recombinant AKR1C3 His5Gln
AKR1C3 Glu77Gly = AKR1C3 Glu77Gly (Homo sapiens, UniProt P42330, E77G); assay: Kinetics of EXE reduction to 17β-DHE, recombinant AKR1C3 Glu77Gly; details: for VMAX: normalized to enzyme purity
AKR1C3 Lys104Asn = AKR1C3 Lys104Asn (Homo sapiens, UniProt P42330, K104N); assay: Kinetics of EXE reduction to 17β-DHE, recombinant AKR1C3 Lys104Asn
AKR1C4 = molecular target: T3, AKR1C4 (Homo sapiens, UniProt P17516); assay: Kinetics of EXE reduction to 17β-DHE, recombinant AKR1C4; details: wildtype AKR1C4; for VMAX: normalized to enzyme purity
T3 sequence (P17516 1-323): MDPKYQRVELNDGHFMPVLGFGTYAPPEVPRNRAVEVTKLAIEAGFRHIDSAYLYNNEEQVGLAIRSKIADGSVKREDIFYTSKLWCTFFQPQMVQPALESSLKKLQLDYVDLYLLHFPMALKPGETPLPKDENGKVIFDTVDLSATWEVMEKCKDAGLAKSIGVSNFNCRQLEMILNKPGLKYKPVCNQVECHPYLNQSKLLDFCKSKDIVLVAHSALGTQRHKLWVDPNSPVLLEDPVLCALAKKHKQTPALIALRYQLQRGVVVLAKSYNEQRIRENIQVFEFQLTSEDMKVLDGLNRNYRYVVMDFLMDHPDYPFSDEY

AKR1C4 Leu311Val = molecular target: T4, AKR1C4 Leu311Val (Homo sapiens, UniProt P17516, L311V); assay: Kinetics of EXE reduction to 17β-DHE, recombinant AKR1C4 Leu311Val
T4 sequence (P17516 1-323 L311V): T3 sequence (P17516 1-323) with L311V

CBR1 [3] = molecular target: T5, CBR1 (Homo sapiens, UniProt P16152); assay: Kinetics of EXE reduction to 17β-DHE, recombinant CBR1; details: for CLINT: VMAX/KM
T5 sequence (P16152 1-277): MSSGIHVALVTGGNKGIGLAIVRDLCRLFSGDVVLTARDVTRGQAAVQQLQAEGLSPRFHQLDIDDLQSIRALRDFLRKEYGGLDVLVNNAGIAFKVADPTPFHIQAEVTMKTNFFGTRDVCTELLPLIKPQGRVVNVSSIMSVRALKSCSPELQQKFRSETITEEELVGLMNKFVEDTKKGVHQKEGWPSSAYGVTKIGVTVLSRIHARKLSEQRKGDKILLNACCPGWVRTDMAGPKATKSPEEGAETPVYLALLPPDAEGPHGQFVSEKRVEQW

[4] = Metabolite identification, overnight incubation with pooled human liver cytosol; details: 200 µM EXE, 18-h incubation, 7.5 µg pooled human liver cytosol, PBS pH 7.4, 37°C, NADPH regeneration system
CBR1 [5] = molecular target: T5, CBR1; assay: Metabolite identification, overnight incubation with recombinant CBR1; details: 200 µM EXE, 18-h incubation, 1.5 µg recombinant CBR1
Method in brief: (§1)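 Wildtype enzyme was His-tagged, expressed in E. coli BL21 (IPTG induction), Ni-NTA purified and dialysed against PBS. It was stopped with ice-cold acetonitrile and centrifuged. UPLC/ESI+ full scan (m/z 100–450) was followed by targeted MS/MS transitions. Retention times were matched to synthetic 17α/17β-dihydro standards.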

AKR1C2 [6] = molecular target: T1, AKR1C2; assay: Metabolite identification, overnight incubation with recombinant AKR1C2; details: 200 µM EXE, 18-h incubation, 1.5 µg recombinant AKR1C2
Method in brief: as §1

T1 sequence (P52895 whole entry): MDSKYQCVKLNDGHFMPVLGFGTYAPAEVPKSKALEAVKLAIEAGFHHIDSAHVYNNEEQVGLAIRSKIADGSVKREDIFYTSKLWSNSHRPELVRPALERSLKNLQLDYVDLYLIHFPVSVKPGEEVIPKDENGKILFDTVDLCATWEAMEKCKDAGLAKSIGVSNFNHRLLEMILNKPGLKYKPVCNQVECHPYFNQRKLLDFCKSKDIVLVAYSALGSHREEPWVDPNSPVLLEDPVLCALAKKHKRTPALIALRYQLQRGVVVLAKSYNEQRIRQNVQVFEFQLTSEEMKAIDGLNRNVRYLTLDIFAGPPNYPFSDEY
AKR1C3, sequence (P42330 whole entry): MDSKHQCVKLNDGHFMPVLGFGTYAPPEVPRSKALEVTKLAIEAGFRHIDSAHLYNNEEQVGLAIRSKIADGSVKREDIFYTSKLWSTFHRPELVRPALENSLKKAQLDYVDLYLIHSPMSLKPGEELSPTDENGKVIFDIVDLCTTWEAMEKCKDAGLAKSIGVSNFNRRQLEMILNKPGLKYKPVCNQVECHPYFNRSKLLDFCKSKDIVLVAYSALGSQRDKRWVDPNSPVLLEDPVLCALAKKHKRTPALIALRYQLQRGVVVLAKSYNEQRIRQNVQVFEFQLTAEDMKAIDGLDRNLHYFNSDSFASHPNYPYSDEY
AKR1C3 His5Gln, sequence (P42330 whole entry H5Q): as the sequence (P42330 whole entry) above, with H5Q counted along it
AKR1C3 Glu77Gly, sequence (P42330 whole entry E77G): as the sequence (P42330 whole entry) above, with E77G counted along it
AKR1C3 Lys104Asn, sequence (P42330 whole entry K104N): as the sequence (P42330 whole entry) above, with K104N counted along it
AKR1C1, sequence (Q04828 whole entry): as the sequence (P52895 whole entry) above, with V38T, H47R, V54L, S87C, M151V, H170R, L172Q counted along it

C=C1C[C@@H]2[C@H](CC[C@]3(C)C(=O)CC[C@@H]23)[C@@]2(C)C=CC(=O)C=C12 [exemestane, 6-methylenandrosa-1,4-diene-3-17-dione]
maximum rate of 17β-DHE formation (VMAX) ([1]; 5 µg pooled HLC, 90-min incubation, EXE 0.5–400 µM): 21 ± 4.8 pmol/min/mg | Km at 90 min ([1]; human, pooled human liver cytosol, pH 7.4): 55.7 ± 1.9 µM | CLINT (AKR1C1; VMAX/KM): 0.002 µL/min/mg | VMAX (AKR1C1; normalized to enzyme purity): 71.1 ± 1.5 picomoles·min^−1·mg^−1 | CLINT (AKR1C2 [2]; VMAX/KM): 0.0051 µL/min/mg | VMAX (AKR1C2 [2]; normalized to enzyme purity): 84.2 ± 15.6 picomoles·min^−1·mg^−1 | CLINT (AKR1C2 Phe46Tyr): 0.0078 µL/min/mg | VMAX of AKR1C3 relative to AKR1C4 (AKR1C3; higher than AKR1C4): 36 fold | Km (AKR1C3; wildtype AKR1C3, 17β-DHE formation): 12.3 ± 1.1 µM | CLINT (AKR1C3; wildtype AKR1C3, VMAX/KM): 0.0068 µL/min/mg | VMAX (AKR1C3; wildtype AKR1C3, normalized to enzyme purity): 83.3 ± 15.4 picomoles·min^−1·mg^−1 | Km (AKR1C3 His5Gln; AKR1C3 His5Gln (rs12529), 17β-DHE formation): 17.9 ± 2.9 µM | CLINT (AKR1C3 His5Gln; AKR1C3 His5Gln, VMAX/KM): 0.00021 µL/min/mg | VMAX (AKR1C3 His5Gln; AKR1C3 His5Gln, normalized to enzyme purity): 3.8 ± 0.1 picomoles·min^−1·mg^−1 | Km (AKR1C3 Glu77Gly; AKR1C3 Glu77Gly (rs11551177), 17β-DHE formation): 13.9 ± 2.2 µM | CLINT (AKR1C3 Glu77Gly; AKR1C3 Glu77Gly, VMAX/KM): 0.00014 µL/min/mg | VMAX (AKR1C3 Glu77Gly; AKR1C3 Glu77Gly): 1.9 ± 0.2 picomoles·min^−1·mg^−1 | VMAX (AKR1C3 Glu77Gly; AKR1C3 Glu77Gly, listed as EXE): 1.9 ± 0.2 picomoles·min^−1·mg^−1 | Km (AKR1C3 Lys104Asn; AKR1C3 Lys104Asn (rs12387), 17β-DHE formation): 16.8 ± 1 µM | CLINT (AKR1C3 Lys104Asn; AKR1C3 Lys104Asn, VMAX/KM): 0.00038 µL/min/mg | VMAX (AKR1C3 Lys104Asn; AKR1C3 Lys104Asn, normalized to enzyme purity): 6.4 ± 0.3 picomoles·min^−1·mg^−1 | Km (AKR1C4; 17β-DHE formation): 9.7 ± 1.9 µM | CLINT (AKR1C4; VMAX/KM): 0.00024 µL/min/mg | VMAX (AKR1C4): 2.3 ± 0.6 picomoles·min^−1·mg^−1 | VMAX (AKR1C4; listed as EXE): 2.3 ± 0.6 picomoles·min^−1·mg^−1 | Km (AKR1C4 Leu311Val; AKR1C4 Leu311Val (rs17134592), 17β-DHE formation): 11.9 ± 2 µM | CLINT (AKR1C4 Leu311Val; AKR1C4 Leu311Val, VMAX/KM): 0.00053 µL/min/mg | VMAX (AKR1C4 Leu311Val; AKR1C4 Leu311Val, normalized to enzyme purity): 6.3 ± 0.8 picomoles·min^−1·mg^−1 | rate of EXE reduction by CBR1 relative to AKR1C2 (CBR1 [3]; VMAX, faster than AKR1C2): about 11 fold | rate of 17β-DHE formation by CBR1 relative to recombinant AKR1C enzymes (CBR1 [3]; more rapid than recombinant AKR1C enzymes): 11 to 403 fold | CLINT (CBR1 [3]; wildtype CBR1): 0.0035 µL/min/mg | CLINT (CBR1 [3]; wildtype CBR1, listed as EXE): 0.0035 µL/min/mg | VMAX (CBR1 [3]; wildtype CBR1, normalized to enzyme purity): 928 ± 244 picomoles·min^−1·mg^−1 | metabolite formed [4]: 17β-DHE although a lesser amount of 17α-DHE was detected as well | metabolites formed (CBR1 [5]): both stereoisomers of DHE | metabolites formed (AKR1C2 [6]): only 17β-DHE formation
